Test results: ChEMBL document CHEMBL1938301, “Cyclohexane 1,3-diones and their inhibition of mutant SOD1-dependent protein aggregation and toxicity in PC12 cells” (Bioorg Med Chem, 2012)
Activity calls are given as the source filed them.

Legend:
PC-12 [1] = assay: Inhibition of SOD1 G93A mutant protein aggregation-mediated cytotoxicity in rat PC12 cells expressing yellow fluorescent protein assessed as increase in cell viability relative to radicicol; assay type: cell-based; parameters: concentration or dose not given beside the values
Procedure, shortened: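 PC12 cells expressing G93A SOD1-YFP; MG132 proteasome inhibition induces cytotoxic mutant SOD1 aggregates. Cell survival measured as protection read-out; efficacy expressed relative to radicicol positive control.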

[2] = (§1) Inhibition of SOD1 G93A mutant protein aggregation-mediated cytotoxicity in rat PC12 cells expressing yellow fluorescent protein assessed as increase in cell viability; assay type: cell-based; settings: PC-12
HeLa = assay: Cytoprotective activity against MG132-induced cytotoxicity in human HeLa cells assessed as cell viability at 100 uM pre-treated for 24 hrs before MG132-induction measured after 48 hrs by Calcein-AM-based fluorimetry; assay type: functional
HEK293 = assay: Cytoprotective activity against MG132-induced cytotoxicity in human HEK293 cells assessed as cell viability at 100 uM pre-treated for 24 hrs before MG132-induction measured after 48 hrs by Calcein-AM-based fluorimetry; assay type: functional
Cerebral cortex neuron = assay: Cytoprotective activity against MG132-induced cytotoxicity in rat primary cortical neurons cells assessed as cell viability at 100 uM pre-treated for 24 hrs before MG132-induction measured after 48 hrs by Calcein-AM-based fluorimetry; assay type: functional
Procedure, shortened: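 Neurons from E18 rat cortex (Sprague-Dawley or Fischer 344), papain-dissociated, plated at 20,000 cells/well on poly-D-lysine, cultured 5 days in Neurobasal/B27 (~90% neurons). Six-point series from 100 μM top in roughly one-third steps, 24 h pre-incubation, then MG132 100 nM final. Viability read 48 h later by Calcein-AM (1 μM, 20 min, RT) fluorescence. Active if ≥5 SD above MG132 controls.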

SH-SY5Y = assay: Cytoprotective activity against MG132-induced cytotoxicity in human SH-SY5Y cells assessed as cell viability at 100 uM pre-treated for 24 hrs before MG132-induction measured after 48 hrs by Calcein-AM-based fluorimetry; assay type: functional
PC-12 [3] = assay: Cytoprotective activity against MG132-induced cytotoxicity in rat PC12 cells assessed as cell viability at 100 uM pre-treated for 24 hrs before MG132-induction measured after 48 hrs by Calcein-AM-based fluorimetry; assay type: functional
PC-12 [4] = assay: as §1; assay type: cell-based

Row | Compound | Efficacy (PC-12 [1]) [%] | EC50 [2] [µM] | also measured
1 | O=C1CC(=O)CC(c2ccccc2Cl)C1 | 100 | > 32 | 
2 | O=C1CC(=O)CC(c2ccc3ccccc3c2)C1 | 100 | 6.21 | 
3 | O=C1CC(=O)CC(Cc2ccccc2)C1 | 100 | 1.82 | 
4 | O=C1CC(=O)CC(c2ccc(-c3cccc(Cl)c3)o2)C1 | 100 | 2.71 | 
5 | Cc1cccc(C2CC(=O)CC(=O)C2)c1 | 100 | 4.81 | 
6 | O=C1CC(=O)CC(c2ccoc2)C1 | 100 | > 32 | 
7 | O=C1CC(=O)CC(COc2ccccc2)C1 | 100 | > 32 | 
8 | COc1cc(OC)cc(C2CC(=O)CC(=O)C2)c1 | 100 | 5.2 | 
9 | O=C1CC(=O)CC(c2ccc(C(F)(F)F)cc2C(F)(F)F)C1 | 100 | 2.56 | 
10 | O=C1CC(=O)CC(c2cc(-c3cccc(Cl)c3)cc(C(F)(F)F)c2)C1 | 100 | 1.56 | 
11 | O=C1CC(=O)CC([C@@H]2C[C@H]2c2ccccc2)C1 | 100 | 2.65 | 
12 | O=C1CC(=O)CC(c2ccc(C(F)(F)F)cc2)C1 | 100 | 8.3 | 
13 | CC(C)(C)OC(=O)N1CCN(c2ccc(C3CC(=O)CC(=O)C3)cc2)CC1 | 100 | 8.29 | 
14 | O=C1CC(=O)CC(c2ccc(Cl)cc2Cl)C1 | 100 | 4.57 | 
15 | O=C1CC(=O)CC(c2cccc(-c3cc(F)cc(F)c3)c2)C1 | 100 | 1.24 | 
16 | CC(C)c1ccc(C2CC(=O)CC(=O)C2)cc1 | 100 | 4.09 | 
17 | O=C1CC(=O)CC(c2c(F)cccc2F)C1 | 100 | > 32 | 
18 | O=C1CC(=O)CC(c2cc(-c3ccc(F)cc3)cc(-c3ccc(F)cc3)c2)C1 | 100 | 3.07 | 
19 | CCc1ccccc1C1CC(=O)CC(=O)C1 | 100 | 3.16 | 
20 | CCOc1cccc(C2CC(=O)CC(=O)C2)c1OCC | 100 | 3.99 | 
21 | CC(C)(C)c1ccc(C2CC(=O)CC(=O)C2)cc1 | 100 | 9.93 | 
22 | O=C1CC(=O)CC(CC(c2ccccc2)c2ccccc2)C1 | 100 | 3.43 | 
23 | O=C1CC(=O)CC(c2cccc(Oc3cc(Cl)cc(Cl)c3)c2)C1 | 100 | 6.66 | 
24 | O=C1CC(=O)CC(c2cccc(OC(F)(F)F)c2)C1 | 100 | 2.04 | 

Row | Compound | Efficacy (PC-12 [1]) [%] | EC50 [2] [µM] | also measured
25 | O=C1CC(=O)CC(c2cccc(-c3ccccc3)c2)C1 | 100 | 1.23 | 
26 | Cc1cccc(C)c1C1CC(=O)CC(=O)C1 | 100 | 2.7 | 
27 | O=C1CC(=O)CC(c2cccc(Oc3ccc(Cl)cc3)c2)C1 | 100 | 2.18 | 
28 | Cc1ccccc1C1CC(=O)CC(=O)C1 | 100 | 3.39 | 
29 | O=C1CC(=O)CC(c2cccc(-c3cc(C(F)(F)F)cc(C(F)(F)F)c3)c2)C1 | 100 | 2.15 | 
30 | CCCCCc1ccc(C2CC(=O)CC(=O)C2)cc1 | 100 | 2.01 | 
31 | Cc1cc(C)cc(C2CC(=O)CC(=O)C2)c1 | 100 | 2.4 | 
32 | CCc1ccc(C2CC(=O)CC(=O)C2)cc1 | 100 | 2.22 | 
33 | O=C1CC(=O)CC(c2cc(F)cc(F)c2)C1 | 100 | 8.2 | 
34 | CC(c1ccccc1)C1CC(=O)CC(=O)C1 (racemic) | 100 | 5.85 | 
35 | O=C1CC(=O)CC(c2ccccc2C(F)(F)F)C1 | 100 | 3.2 | 
36 | O=C1CC(=O)CC(c2cc(-c3ccccc3)cc(-c3ccccc3)c2)C1 | 100 | 2.53 | 
37 | CC1(COc2ccccc2)CC(=O)CC(=O)C1 | 100 | 6.28 | 
38 | O=C1CC(=O)CC(c2ccc(Oc3ccc(Cl)cc3)cc2)C1 | 100 | 2.88 | 
39 | O=C1CC(=O)CC(c2cc(-c3ccccc3)cc(C(F)(F)F)c2)C1 | 100 | 0.73 | 
40 | Cc1cc(C)cc(CC2CC(=O)CC(=O)C2)c1 | 100 | 0.9 | 
41 | O=C1CC(=O)CC(c2c(Cl)cc(Cl)cc2Cl)C1 | 100 | 7.01 | 
42 | O=C1CC(=O)CC(c2ccccc2Br)C1 | 100 | > 32 | 
43 | CSc1ccc(C2CC(=O)CC(=O)C2)cc1 | 100 | > 32 | 
44 | O=C1CC(=O)CC(c2ccc(F)cc2F)C1 | 100 | > 32 | 
45 | O=C1CC(=O)CC(c2cccc(-c3ccc(Cl)cc3)c2)C1 | 100 | 3.51 | 
46 | CC(Oc1cc(Cl)cc(Cl)c1)C1CC(=O)CC(=O)C1 (racemic) | 100 | 1.41 | 
47 | O=C1CC(=O)N(CCc2ccccc2)C(=O)N1CCc1ccccc1 | 100 |  | Activity (HeLa): Active; Activity (HEK293): Active; Activity (Cerebral cortex neuron): Active; Activity (SH-SY5Y): Active; Activity (PC-12 [3]): Active
48 | O=C1CC(=O)CC(c2ccc(Oc3cccc(Cl)c3)cc2)C1 | 100 | 3.6 | 

Row | Compound | Efficacy (PC-12 [1]) [%] | EC50 [2] [µM] | also measured
49 | CC(C)c1cccc(C2CC(=O)CC(=O)C2)c1 | 100 | 1.58 | 
50 | O=C1CC(=O)CC(c2c(Cl)cccc2Cl)C1 | 100 | 24.3 | 
51 | O=C1CC(=O)CC(c2cccc(C(F)(F)F)c2)C1 | 100 | 3.33 | 
52 | O=C1CC(=O)CC(c2cc(Cl)cc(-c3ccccc3)c2)C1 | 100 | 1.1 | 
53 | CCCc1ccc(C2CC(=O)CC(=O)C2)cc1 | 100 | 2.22 | 
54 | Cc1cccc(C2CC(=O)CC(=O)C2)c1C | 100 | 2.39 | 
55 | CC1(COc2cc(C(F)(F)F)cc(C(F)(F)F)c2)CC(=O)CC(=O)C1 | 100 | 0.7 | 
56 | O=C1CC(=O)CC([C@@H]2C[C@H]2c2cc(C(F)(F)F)cc(C(F)(F)F)c2)C1 (racemic) | 100 | 0.7 | 
57 | O=C1CC(=O)CC(c2cc(Cl)cc(Cl)c2)C1 | 100 | 2.35 | 
58 | O=C1CC(=O)CC(c2ccccc2Oc2ccc(F)cc2)C1 | 100 | 1.16 | 
59 | CCOc1ccc(C2CC(=O)CC(=O)C2)c(OCC)c1 | 100 | 1.49 | 
60 | O=C1CC(=O)CC(c2ccc(OCCCc3ccccc3)cc2)C1 | 100 | 1.3 | 
61 | O=C1CC(=O)CC(c2ccccc2F)C1 | 100 | > 32 | 
62 | CCCCc1ccc(C2CC(=O)CC(=O)C2)cc1 | 100 | 2.71 | 
63 | O=C1CC(=O)CC(c2cccc(Cl)c2)C1 | 100 | 6.52 | 
64 | CCn1c2ccccc2c2cc(C3CC(=O)CC(=O)C3)ccc21 | 100 | 3.09 | 
65 | Cc1cc(C)c(C2CC(=O)CC(=O)C2)c(C)c1 | 100 | > 32 | 
66 | O=C1CC(=O)CC(c2ccc(OCc3ccccc3)cc2)C1 | 100 | > 32 | 
67 | O=C1CC(=O)CC(c2cccc(Br)c2)C1 | 100 | 28.7 | 
68 | O=C1CC(=O)CC(c2ccc(Oc3ccc(F)cc3)cc2)C1 | 100 | 2.37 | 
69 | C[C@@H]1C[C@H]2O[C@@H]2/C=C\C=C\C(=O)Cc2c(Cl)c(O)cc(O)c2C(=O)O1 |  |  | Efficacy (PC-12 [4]): 85%
70 | O=C1CC(=O)CC(COc2cc(C(F)(F)F)cc(C(F)(F)F)c2)C1 | 100 | 0.7 | 
71 | O=C1CC(=O)CC(c2ccc(OCCOc3ccccc3)cc2)C1 | 100 | 1.56 | 
72 | O=c1cc(COc2cc(Cl)cc(Cl)c2)[nH][nH]1 |  |  | Activity (HeLa): Active; Activity (HEK293): Active; Activity (Cerebral cortex neuron): Active; Activity (SH-SY5Y): Active; Activity (PC-12 [3]): Active
